{"source": "ChEMBL document CHEMBL5303300", "about": "“EUbOPEN Chemogenomics Library - Multiplex” (2023)", "key": {"[1]": {"test_system": "U2OS", "assay": "Multiplex assay against U2OS", "type": "toxicity, cell-based", "settings": "human, number of replicates 2", "method_in_brief": "(§1)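 Tubulin, mitochondrial-mass and membrane-permeability phenotypes are per cents of healthy-nucleus cells. Cells were gated by CellPathfinder machine learning into Hoechst high-intensity objects or normal cells, normal cells into healthy, pyknosed or fragmented nuclei, and pyknosed cells into mitotic or apoptotic. Before that, live cells stained at seeding with Hoechst33342, BioTracker Green Microtubule Cytoskeleton Dye, MitoTracker Red and Annexin V Alexa Fluor 680 were imaged on a CQ1 microscope at 37°C and 5% CO2 after compound addition.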"}, "[2]": {"test_system": "HEK-293T", "assay": "Multiplex assay against HEK293T", "type": "toxicity, cell-based", "settings": "human, number of replicates 2", "method_in_brief": "as §1"}, "[3]": {"settings": "24 h, 10 µM, compound concentration 10 uM"}, "[4]": {"settings": "48 h, 1 µM, compound concentration 1 uM"}, "[5]": {"settings": "48 h, 10 µM, compound concentration 10 uM"}, "[6]": {"settings": "12 h, 1 µM, compound concentration 1 uM"}, "[7]": {"settings": "12 h, 10 µM, compound concentration 10 uM"}, "[8]": {"settings": "24 h, 1 µM, compound concentration 1 uM"}}, "note": "Where “and” joins values, the source holds several entries; their conditions need not be identical. Identical values can stand only once."}
{"smiles": "CCn1c(-c2nonc2N)nc2cncc(C(=O)N3CC[C@H](N)C3)c21.Cl", "values": [{"measurement": "Population Fragmented Nuclei (%)", "setting": "[1]; [3]", "value": "17% and 8%"}, {"measurement": "Population Healthy Nuclei (%)", "setting": "[1]; [3]", "value": "67% and 77%"}, {"measurement": "Population Hoechst High Intensity Objects (%)", "setting": "[1]; [3]", "value": 0, "unit": "%"}, {"measurement": "Population Membrane Permeable-Phenotype (%)", "setting": "[1]; [3]", "value": "2% and 3%"}, {"measurement": "Population Mitochondria Different-Phenotype (%)", "setting": "[1]; [3]", "value": "0% and 1%"}, {"measurement": "Population Mitotic Cells (%)", "setting": "[1]; [3]", "value": "44% and 42%"}, {"measurement": "Population Normal (%)", "setting": "[1]; [3]", "value": 100, "unit": "%"}, {"measurement": "Population Pyknosed Nuclei (%)", "setting": "[1]; [3]", "value": "15% and 14%"}, {"measurement": "Population Tubulin-Different-Phenotype (%)", "setting": "[1]; [3]", "value": "79% and 89%"}, {"measurement": "Population Apoptotic (%)", "setting": "[1]; [4]", "value": "60% and 82%"}, {"measurement": "Population Healthy Nuclei (%)", "setting": "[1]; [4]", "value": "71% and 89%"}, {"measurement": "Population Hoechst High Intensity Objects (%)", "setting": "[1]; [4]", "value": 0, "unit": "%"}, {"measurement": "Population Membrane Permeable-Phenotype (%)", "setting": "[1]; [4]", "value": "7% and 1%"}, {"measurement": "Population Mitochondria Different-Phenotype (%)", "setting": "[1]; [4]", "value": "2% and 0%"}, {"measurement": "Population Mitotic Cells (%)", "setting": "[1]; [4]", "value": "40% and 17%"}, {"measurement": "Population Normal (%)", "setting": "[1]; [4]", "value": 100, "unit": "%"}, {"measurement": "Population Pyknosed Nuclei (%)", "setting": "[1]; [4]", "value": "9% and 6%"}, {"measurement": "Population Tubulin-Different-Phenotype (%)", "setting": "[1]; [4]", "value": "76% and 81%"}, {"measurement": "Population Apoptotic (%)", "setting": "[1]; [5]", "value": "75% and 74%"}, {"measurement": "Population Fragmented Nuclei (%)", "setting": "[1]; [5]", "value": "15% and 5%"}, {"measurement": "Population Healthy Nuclei (%)", "setting": "[1]; [5]", "value": "69% and 79%"}, {"measurement": "Population Hoechst High Intensity Objects (%)", "setting": "[1]; [5]", "value": 0, "unit": "%"}, {"measurement": "Population Membrane Permeable-Phenotype (%)", "setting": "[1]; [5]", "value": "3% and 4%"}, {"measurement": "Population Mitochondria Different-Phenotype (%)", "setting": "[1]; [5]", "value": 0, "unit": "%"}, {"measurement": "Population Mitotic Cells (%)", "setting": "[1]; [5]", "value": 25, "unit": "%"}, {"measurement": "Population Normal (%)", "setting": "[1]; [5]", "value": "100% and 99%"}, {"measurement": "Population Pyknosed Nuclei (%)", "setting": "[1]; [5]", "value": 15, "unit": "%"}, {"measurement": "Population Tubulin-Different-Phenotype (%)", "setting": "[1]; [5]", "value": "68% and 91%"}, {"measurement": "Population Apoptotic (%)", "setting": "[2]; [6]", "value": "31% and 33%"}, {"measurement": "Population Fragmented Nuclei (%)", "setting": "[2]; [6]", "value": 2, "unit": "%"}, {"measurement": "Population Healthy Nuclei (%)", "setting": "[2]; [6]", "value": "81% and 83%"}, {"measurement": "Population Hoechst High Intensity Objects (%)", "setting": "[2]; [6]", "value": "7% and 5%"}, {"measurement": "Population Membrane Permeable-Phenotype (%)", "setting": "[2]; [6]", "value": "4% and 1%"}, {"measurement": "Population Mitochondria Different-Phenotype (%)", "setting": "[2]; [6]", "value": "10% and 8%"}, {"measurement": "Population Mitotic Cells (%)", "setting": "[2]; [6]", "value": "68% and 66%"}, {"measurement": "Population Normal (%)", "setting": "[2]; [6]", "value": "92% and 94%"}, {"measurement": "Population Pyknosed Nuclei (%)", "setting": "[2]; [6]", "value": "16% and 14%"}, {"measurement": "Population Tubulin-Different-Phenotype (%)", "setting": "[2]; [6]", "value": "33% and 38%"}, {"measurement": "Total Cell Count", "setting": "[2]; [6]", "value": "694 and 685"}, {"measurement": "Population Apoptotic (%)", "setting": "[2]; [7]", "value": "21% and 43%"}, {"measurement": "Population Fragmented Nuclei (%)", "setting": "[2]; [7]", "value": 2, "unit": "%"}, {"measurement": "Population Healthy Nuclei (%)", "setting": "[2]; [7]", "value": "84% and 78%"}, {"measurement": "Population Hoechst High Intensity Objects (%)", "setting": "[2]; [7]", "value": "5% and 4%"}, {"measurement": "Population Membrane Permeable-Phenotype (%)", "setting": "[2]; [7]", "value": "1% and 0%"}, {"measurement": "Population Mitochondria Different-Phenotype (%)", "setting": "[2]; [7]", "value": "12% and 15%"}, {"measurement": "Population Mitotic Cells (%)", "setting": "[2]; [7]", "value": "78% and 56%"}, {"measurement": "Population Normal (%)", "setting": "[2]; [7]", "value": "94% and 95%"}, {"measurement": "Population Pyknosed Nuclei (%)", "setting": "[2]; [7]", "value": "13% and 19%"}, {"measurement": "Population Tubulin-Different-Phenotype (%)", "setting": "[2]; [7]", "value": "38% and 31%"}, {"measurement": "Total Cell Count", "setting": "[2]; [7]", "value": "716 and 454"}, {"measurement": "Population Apoptotic (%)", "setting": "[2]; [8]", "value": "46% and 37%"}, {"measurement": "Population Fragmented Nuclei (%)", "setting": "[2]; [8]", "value": 3, "unit": "%"}, {"measurement": "Population Healthy Nuclei (%)", "setting": "[2]; [8]", "value": "84% and 86%"}, {"measurement": "Population Hoechst High Intensity Objects (%)", "setting": "[2]; [8]", "value": "6% and 5%"}, {"measurement": "Population Membrane Permeable-Phenotype (%)", "setting": "[2]; [8]", "value": 2, "unit": "%"}, {"measurement": "Population Mitochondria Different-Phenotype (%)", "setting": "[2]; [8]", "value": "2% and 3%"}, {"measurement": "Population Mitotic Cells (%)", "setting": "[2]; [8]", "value": "53% and 62%"}, {"measurement": "Population Normal (%)", "setting": "[2]; [8]", "value": "93% and 94%"}, {"measurement": "Population Pyknosed Nuclei (%)", "setting": "[2]; [8]", "value": "11% and 9%"}, {"measurement": "Population Tubulin-Different-Phenotype (%)", "setting": "[2]; [8]", "value": "12% and 20%"}, {"measurement": "Total Cell Count", "setting": "[2]; [8]", "value": "994 and 875"}, {"measurement": "Population Apoptotic (%)", "setting": "[2]; [3]", "value": "30% and 53%"}, {"measurement": "Population Fragmented Nuclei (%)", "setting": "[2]; [3]", "value": "2% and 1%"}, {"measurement": "Population Healthy Nuclei (%)", "setting": "[2]; [3]", "value": "86% and 79%"}, {"measurement": "Population Hoechst High Intensity Objects (%)", "setting": "[2]; [3]", "value": "8% and 7%"}, {"measurement": "Population Membrane Permeable-Phenotype (%)", "setting": "[2]; [3]", "value": 1, "unit": "%"}, {"measurement": "Population Mitochondria Different-Phenotype (%)", "setting": "[2]; [3]", "value": "12% and 16%"}, {"measurement": "Population Mitotic Cells (%)", "setting": "[2]; [3]", "value": "69% and 46%"}, {"measurement": "Population Normal (%)", "setting": "[2]; [3]", "value": "91% and 92%"}, {"measurement": "Population Pyknosed Nuclei (%)", "setting": "[2]; [3]", "value": "10% and 18%"}, {"measurement": "Population Tubulin-Different-Phenotype (%)", "setting": "[2]; [3]", "value": "36% and 34%"}, {"measurement": "Total Cell Count", "setting": "[2]; [3]", "value": "751 and 447"}, {"measurement": "Population Apoptotic (%)", "setting": "[2]; [4]", "value": "9% and 19%"}, {"measurement": "Population Fragmented Nuclei (%)", "setting": "[2]; [4]", "value": "9% and 8%"}, {"measurement": "Population Healthy Nuclei (%)", "setting": "[2]; [4]", "value": "86% and 87%"}, {"measurement": "Population Hoechst High Intensity Objects (%)", "setting": "[2]; [4]", "value": "10% and 9%"}, {"measurement": "Population Membrane Permeable-Phenotype (%)", "setting": "[2]; [4]", "value": 3, "unit": "%"}, {"measurement": "Population Mitochondria Different-Phenotype (%)", "setting": "[2]; [4]", "value": 0, "unit": "%"}, {"measurement": "Population Mitotic Cells (%)", "setting": "[2]; [4]", "value": "90% and 80%"}, {"measurement": "Population Normal (%)", "setting": "[2]; [4]", "value": "89% and 90%"}, {"measurement": "Population Pyknosed Nuclei (%)", "setting": "[2]; [4]", "value": "3% and 4%"}, {"measurement": "Population Tubulin-Different-Phenotype (%)", "setting": "[2]; [4]", "value": "11% and 10%"}, {"measurement": "Total Cell Count", "setting": "[2]; [4]", "value": "1942 and 1388"}, {"measurement": "Population Apoptotic (%)", "setting": "[2]; [5]", "value": "51% and 57%"}, {"measurement": "Population Fragmented Nuclei (%)", "setting": "[2]; [5]", "value": "7% and 3%"}, {"measurement": "Population Healthy Nuclei (%)", "setting": "[2]; [5]", "value": "87% and 84%"}, {"measurement": "Population Hoechst High Intensity Objects (%)", "setting": "[2]; [5]", "value": 11, "unit": "%"}, {"measurement": "Population Membrane Permeable-Phenotype (%)", "setting": "[2]; [5]", "value": "2% and 1%"}, {"measurement": "Population Mitochondria Different-Phenotype (%)", "setting": "[2]; [5]", "value": "4% and 7%"}, {"measurement": "Population Mitotic Cells (%)", "setting": "[2]; [5]", "value": "48% and 42%"}, {"measurement": "Population Normal (%)", "setting": "[2]; [5]", "value": 88, "unit": "%"}, {"measurement": "Population Pyknosed Nuclei (%)", "setting": "[2]; [5]", "value": "5% and 12%"}, {"measurement": "Population Tubulin-Different-Phenotype (%)", "setting": "[2]; [5]", "value": "28% and 30%"}, {"measurement": "Total Cell Count", "setting": "[2]; [5]", "value": "917 and 468"}]}
